Laboratory results: ChEMBL document CHEMBL1129750, “Bicyclic N-hydroxyurea inhibitors of 5-lipoxygenase: pharmacodynamic, pharmacokinetic, and in vitro metabolic studies characterizing N-hydroxy-N-(2,3-dihydro-6-(phenylmethoxy)-3-benzofuranyl)urea” (J Med Chem, 1996)
Calls of active or inactive are those of the source. The rule behind the calls is not given here.

Assays:
Mus musculus [1] = assay: Compound was tested to inhibit Leukotriene formation in mouse sensitized with 1BD8 cells after 7 hr of compound administration, activity expressed as percent of control; assay type: functional; set-up: concentration or dose not given beside the values
[2] = target: T1, Polyunsaturated fatty acid 5-lipoxygenase (Mus musculus) (UniProt P48999); assay: Inhibition of leukotriene formation in A-23187-stimulated mouse whole blood using […] ex vivo, activity expressed as percent of control.; assay type: functional, tissue-based; set-up: scale not given: the % may be the effect or the level left
T1 sequence (whole entry): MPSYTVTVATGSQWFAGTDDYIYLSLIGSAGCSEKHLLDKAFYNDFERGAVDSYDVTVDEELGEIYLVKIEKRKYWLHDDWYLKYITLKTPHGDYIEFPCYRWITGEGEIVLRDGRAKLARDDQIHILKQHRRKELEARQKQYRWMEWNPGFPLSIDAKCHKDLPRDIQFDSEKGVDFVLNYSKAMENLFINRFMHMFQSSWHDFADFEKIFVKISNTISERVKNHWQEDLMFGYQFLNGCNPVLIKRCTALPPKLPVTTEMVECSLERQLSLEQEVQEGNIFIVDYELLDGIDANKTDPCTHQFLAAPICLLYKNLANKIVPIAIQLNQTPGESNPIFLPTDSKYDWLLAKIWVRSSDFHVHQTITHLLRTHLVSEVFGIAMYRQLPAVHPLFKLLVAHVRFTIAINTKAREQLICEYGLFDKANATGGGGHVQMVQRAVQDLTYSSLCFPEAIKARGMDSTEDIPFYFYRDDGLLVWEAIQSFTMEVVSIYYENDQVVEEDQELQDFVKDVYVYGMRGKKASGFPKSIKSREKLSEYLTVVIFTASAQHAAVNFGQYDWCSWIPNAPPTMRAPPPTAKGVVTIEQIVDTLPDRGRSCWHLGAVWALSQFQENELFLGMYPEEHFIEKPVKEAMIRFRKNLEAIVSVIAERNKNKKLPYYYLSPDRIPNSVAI

Mus musculus [3] = species: Mus musculus; assay: Compound was tested to inhibit Leukotriene formation in A-23187-stimulated mouse whole blood using […] ex vivo; assay type: functional; details: Mus musculus, Blood; read-out: ED50
Mus musculus [4] = species: Mus musculus; assay: Glucuronidation rates in mouse liver microsomes; assay type: functional
Procedure, shortened: (§1)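 Liver microsomes (fresh male CD-1 mouse >10 weeks, or frozen human donor) at 0.25–1.0 mg/mL protein. Incubated with 2.5 mM substrate, 15 mM [14C]UDP-glucuronic acid, 10 mM MgCl2 and 2% BSA in 100 mM sodium phosphate pH 7.4, at 37 °C for 1–4 h. Stopped with 20% acetonitrile; glucuronide quantified by HPLC. Mean of duplicates.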

Mus musculus [5] = assay: Maximum inhibition of LTB4 at dose 2 mg/kg in mouse; assay type: functional
Mus musculus [6] = assay: Percentage inhibition of LTB4 after 6 hr at dose 2 mg/kg in mouse; assay type: functional
Homo sapiens = species: Homo sapiens; assay: Glucuronidation rates in human liver microsomes; assay type: functional; procedure, shortened: as §1
Mus musculus [7] = species: Mus musculus; assay: Inhibition of Leukotriene formation in mouse adoptive peritoneal anaphylaxis assay ex vivo; assay type: functional; details: Mus musculus
[8] = target: T2, Polyunsaturated fatty acid 5-lipoxygenase (Rattus norvegicus, UniProt P12527); assay: Inhibitory activity against rat 5-lipoxygenase by using continuous oxygen consumption assay.
T2 sequence (P12527 whole entry): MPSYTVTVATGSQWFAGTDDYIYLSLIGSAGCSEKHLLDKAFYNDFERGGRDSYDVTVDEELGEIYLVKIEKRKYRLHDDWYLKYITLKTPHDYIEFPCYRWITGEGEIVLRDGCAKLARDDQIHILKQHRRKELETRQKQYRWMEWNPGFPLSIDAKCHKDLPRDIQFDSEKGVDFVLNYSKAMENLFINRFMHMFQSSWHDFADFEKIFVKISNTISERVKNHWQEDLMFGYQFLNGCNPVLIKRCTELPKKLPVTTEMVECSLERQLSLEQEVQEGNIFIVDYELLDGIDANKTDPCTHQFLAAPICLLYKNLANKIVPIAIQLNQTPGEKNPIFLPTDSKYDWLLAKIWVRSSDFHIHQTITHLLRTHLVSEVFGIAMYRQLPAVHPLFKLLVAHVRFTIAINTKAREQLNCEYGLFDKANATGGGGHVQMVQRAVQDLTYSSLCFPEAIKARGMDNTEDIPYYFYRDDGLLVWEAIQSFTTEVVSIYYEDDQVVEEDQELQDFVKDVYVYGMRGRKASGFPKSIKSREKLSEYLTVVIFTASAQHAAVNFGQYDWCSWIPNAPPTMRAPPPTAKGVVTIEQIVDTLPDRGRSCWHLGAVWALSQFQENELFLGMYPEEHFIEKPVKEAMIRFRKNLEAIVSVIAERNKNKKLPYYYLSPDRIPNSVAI
Procedure, shortened: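 Semipurified cytosolic 5-LO from rat basophilic leukemia (RBL-1) cells; continuous oxygen-electrode assay of oxygen consumption; IC50.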

Mus musculus [9] = species: Mus musculus; assay: Percentage inhibition of LTB4 formation after 6 hr in mouse; assay type: functional
Mus musculus [10] = assay: Maximum inhibition of LTB4 formation at dose 15 mg/kg in mouse; assay type: functional
Mus musculus [11] = assay: Maximum inhibition of LTB4 at dose 10 mg/kg in mouse; assay type: functional
Mus musculus [12] = assay: Percentage inhibition of LTB4 after 6 hr at dose 10 mg/kg in mouse; assay type: functional
Mus musculus [13] = species: Mus musculus; assay: Compound was tested to inhibit Leukotriene formation in A-23187-stimulated mouse whole blood using […] ex vivo, activity expressed as percent of control; NS=No Stastistical Significance; assay type: functional, organism-based
Mus musculus [14] = species: Mus musculus; assay: Glucuronidation rates in mouse liver microsomes; not detected; assay type: functional; procedure, shortened: as §1

CC(c1cc2ccccc2s1)N(O)C(N)=O (stereo not drawn) [ZILEUTON]
Activity (Mus musculus [1]): -10% | Activity [2]: -78% | ED50 (Mus musculus [3]): 1 mg/kg | Rate of formation (nM (mg of protein)-1) (Mus musculus [4]): 0.7 | Max inhibition (Mus musculus [5]): 70 | inhibition in vivo at 2 mg/kg (Mus musculus [6]): 40% | Rate of formation (nM (mg of protein)-1) (Homo sapiens): 6.8 | ED50 (Mus musculus [7]): 1 mg/kg

NC(=O)N(O)C1CCc2cc(OCc3ccccc3)ccc21 (single isomer, unassigned; (+))
IC50 [8]: 880 nM

NC(=O)N(O)C1CCn2c1cc1ccccc12 (stereo not drawn)
IC50 [8]: 10000 nM | Activity [2]: -74%

NC(=O)N(O)C1CCCc2ccccc21 (stereo not drawn)
IC50 [8]: 29000 nM | Activity [2]: -30%

NC(=O)N(O)C1COc2cc(OCc3ccccc3)ccc21 (stereo in doubt; 1a)
Activity [2]: -100%

NC(=O)N(O)C1CCCc2cc(OCc3ccccc3)ccc21 (stereo in doubt; 3a)
IC50 [8]: 1800 nM | ED50 (Mus musculus [3]): 9.9 mg/kg | Inhibition (Mus musculus [9]): 67% | Max inhibition (Mus musculus [10]): 61

Cc1c2n(c3ccc(Oc4ccccc4)cc13)CCC2N(O)C(N)=O (stereo not drawn)
Activity [2]: -26%

COc1ccc(COc2ccc3c(c2)OCC3N(O)C(N)=O)cc1 (stereo not drawn)
IC50 [8]: 2700 nM | Activity [2]: -73% | ED50 (Mus musculus [3]): 9.8 mg/kg

NC(=O)N(O)C1CCc2cc(OCc3ccccc3)ccc21 (stereo in doubt; 2a)
IC50 [8]: 780 nM | Activity (Mus musculus [1]): -31% | ED50 (Mus musculus [3]): 2.6 mg/kg | ED50 (Mus musculus [7]): 4 mg/kg

NC(=O)N(O)C1COc2c1ccc1ccccc21 (stereo not drawn)
IC50 [8]: 4200 nM

NC(=O)N(O)C1CCc2cc(Oc3ccccc3)ccc21 (stereo not drawn)
IC50 [8]: 850 nM | Activity [2]: -88% | ED50 (Mus musculus [3]): 6.4 mg/kg | Max inhibition (Mus musculus [11]): 88 | inhibition in vivo at 10 mg/kg (Mus musculus [12]): 57%

NC(=O)N(O)C1CCCc2cc(OCc3ccc4ccccc4c3)ccc21 (stereo not drawn)
IC50 [8]: 500 nM | Activity (Mus musculus [13]): inactive

NC(=O)N(O)C1CCc2cc(OCc3ccccc3)ccc21 (stereo in doubt; (-)2a) [listing 1 of 2 here]
IC50 [8]: 620 nM

NC(=O)N(O)C1CCCc2cc(OCc3ccc(Cl)cc3)ccc21 (stereo not drawn)
IC50 [8]: 2200 nM | Activity (Mus musculus [1]): 0% | Activity [2]: -70% | ED50 (Mus musculus [3]): 4.5 mg/kg | ED50 (Mus musculus [7]): 4.5 mg/kg

NC(=O)N(O)C1CCc2cc(OCc3ccccc3)ccc21 (stereo in doubt; (-)2a) [listing 2 of 2 here]
Activity [2]: 0.9%

NC(=O)N(O)C1COc2cc(OCc3ccccc3)ccc21 (single isomer, unassigned; (+))
Rate of formation (Mus musculus [14]): inactive | Rate of formation (nM (mg of protein)-1) (Homo sapiens): 2.5

NC(=O)N(O)C1COc2cc(OCc3ccccc3)ccc21 (single isomer, unassigned; (-))
Rate of formation (nM (mg of protein)-1) (Mus musculus [4]): 5.9 | Rate of formation (nM (mg of protein)-1) (Homo sapiens): 60.3

NC(=O)N(O)C1CCCc2cc(OCc3ccccc3)ccc21 (single isomer, unassigned; (+))
IC50 [8]: 760 nM

CCc1ccc2c(c1)cc1n2CCC1N(O)C(N)=O (stereo not drawn)
Activity (Mus musculus [13]): inactive

COc1ccc(COc2ccc3c(c2)CCCC3N(O)C(N)=O)cc1 (stereo not drawn)
IC50 [8]: 500 nM | Activity (Mus musculus [1]): -13% | Activity [2]: -81% | ED50 (Mus musculus [3]): 4.8 mg/kg | ED50 (Mus musculus [7]): 4.8 mg/kg

NC(=O)N(O)C1CCCc2c1ccc1ccccc21 (stereo not drawn)
IC50 [8]: 5600 nM
